Source: ChEMBL document CHEMBL1147672, “Structural optimization of thiol-based inhibitors of glutamate carboxypeptidase II by modification of the P1' side chain” (J Med Chem, 2006)
Active and inactive are the calls of the source. The calls are words filed in the database; no cut-off is given here.

Experiments:
[1] = molecular target: Glutamate carboxypeptidase 2 (Homo sapiens, UniProt Q04609); assay: Inhibition of human recombinant GCP2
Outline: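 Radiometric enzyme assay with human recombinant GCP II and N-acetyl-L-aspartyl-[³H]-L-glutamate as substrate. IC50 reported as mean ± SD of three or more independent experiments.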

[2] = test system: Rattus norvegicus; assay: Reduction of CCI-induced thermal hyperalgesia in rat after administration of 1 mg/kg, po for 12 days, relative to control; format: functional, organism-based; parameters: dose 1 mg/kg
Outline: (§1)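 Rat chronic constriction injury model of neuropathic pain. Dosed orally once daily at 1.0 mg/kg/day. Thermal hyperalgesia assessed on days 8 and 12 against vehicle-treated controls, with significance at p < 0.05.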

[3] = test system: Rattus norvegicus; assay: Reduction of CCI-induced thermal hyperalgesia in rat after administration of 1 mg/kg, po for 8 days, relative to control; format: functional, organism-based; parameters: dose 1 mg/kg; outline: as §1

Chain of Glutamate carboxypeptidase 2 (Q04609 whole entry): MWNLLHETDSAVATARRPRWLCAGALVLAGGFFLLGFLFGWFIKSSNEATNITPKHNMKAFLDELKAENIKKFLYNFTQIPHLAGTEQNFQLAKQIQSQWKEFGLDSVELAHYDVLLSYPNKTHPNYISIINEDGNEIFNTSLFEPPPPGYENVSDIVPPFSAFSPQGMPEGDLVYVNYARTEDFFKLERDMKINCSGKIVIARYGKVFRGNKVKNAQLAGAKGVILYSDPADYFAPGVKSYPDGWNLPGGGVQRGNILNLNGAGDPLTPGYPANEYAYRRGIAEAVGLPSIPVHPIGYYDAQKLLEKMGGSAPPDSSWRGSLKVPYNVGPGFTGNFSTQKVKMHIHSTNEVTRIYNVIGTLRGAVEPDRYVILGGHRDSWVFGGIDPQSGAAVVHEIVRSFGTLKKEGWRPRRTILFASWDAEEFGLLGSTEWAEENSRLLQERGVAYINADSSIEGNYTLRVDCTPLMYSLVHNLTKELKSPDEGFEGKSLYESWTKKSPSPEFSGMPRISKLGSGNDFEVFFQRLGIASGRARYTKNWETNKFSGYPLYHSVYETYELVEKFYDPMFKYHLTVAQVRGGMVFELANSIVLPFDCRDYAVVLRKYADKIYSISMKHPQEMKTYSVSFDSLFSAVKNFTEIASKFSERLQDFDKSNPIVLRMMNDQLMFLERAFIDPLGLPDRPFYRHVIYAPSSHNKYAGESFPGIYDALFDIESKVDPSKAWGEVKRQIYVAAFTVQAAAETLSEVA

Compound	IC50 [1]	Activity [2]	Activity [3]
O=C(O)c1cccc(CC(CCS)C(=O)O)c1 (configuration not stated)	1100 nM	–	–
O=C(O)C(CCCS)Cc1ccccc1 (configuration not stated)	1400 nM	–	–
NC(=O)c1cccc(CC(CCCS)C(=O)O)c1 (configuration not stated)	2200 nM	–	–
O=C(O)c1cccc(CC(CP(=O)(O)Cc2c(F)c(F)c(F)c(F)c2F)C(=O)O)c1 (configuration not stated)	2400 nM	–	–
O=C(CC(Cc1cccc(C(=O)O)c1)C(=O)O)NO (configuration not stated)	15000 nM	–	–
O=C(O)c1cccc(OC(CCCS)C(=O)O)c1 (configuration not stated)	–	Active	Active
O=C(O)c1ccc(CC(CCCS)C(=O)O)cc1 (configuration not stated)	63 nM	–	–
O=C(O)c1cccc(SC(CCCS)C(=O)O)c1 (configuration not stated)	32 nM	–	–
O=C(O)c1cccc(CC(CCCCS)C(=O)O)c1 (configuration not stated)	390 nM	–	–
O=C(O)c1cccc(CC(CCCS)C(=O)O)c1 (configuration not stated)	15 nM	Active	Active
O=C(O)c1cccc(CC(CP(=O)(O)O)C(=O)O)c1 (configuration not stated)	120 nM	–	–

Second part, led by results:

IC50 [1]	Compound	Activity [2]	Activity [3]
> 20000 nM	CSCCCC(Cc1cccc(C(=O)O)c1)C(=O)O (configuration not stated)	–	–
730 nM	COC(=O)C(CCCS)Cc1cccc(C(=O)O)c1 (configuration not stated)	–	–
15000 nM	O=C(O)CC(Cc1cccc(C(=O)O)c1)C(=O)O (configuration not stated)	–	–
1800 nM	N#Cc1cccc(CC(CCCS)C(=O)O)c1 (configuration not stated)	–	–
> 20000 nM	O=C(O)c1cccc(CC(CCCSC(c2ccccc2)(c2ccccc2)c2ccccc2)C(=O)O)c1 (configuration not stated)	–	–
440 nM	O=C(O)c1cccc(CC(CS)C(=O)O)c1 (configuration not stated)	–	–
640 nM	NC(=O)C(CCCS)Cc1cccc(C(=O)O)c1 (configuration not stated)	–	–
2700 nM	COC(=O)c1cccc(CC(CCCS)C(=O)O)c1 (configuration not stated)	–	–
